Data set [1] is filed under the species Homo sapiens. As to the kind of experiment: Selectivity index, ratio of IC50 for inhibition of recombinant human full length N-terminal GST-tagged HDAC6 expressed in Sf9 cells to IC50 for inhibition of recombinant human HDAC8. The essentials:
(§1)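 HDAC1 and HDAC6 IC50 values from the ZMAL fluorogenic assay: 37 °C for 90 min, then trypsin/TSA development, read at ex 390/em 460 nm. HDAC8 IC50 from the kit enzyme (0.45 U/reaction), 0.5% DMSO, 15 min preincubation with compound, 50 μM Fluor de Lys substrate, 1 h at 30 °C. HDAC8 reaction quenched with TSA (2 μM) in developer, 1 h, read at ex 370/em 450 nm, IC50 by nonlinear regression. Ratio of IC50s.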

For data set [2], the species on record is Homo sapiens. The data set is described as follows: Selectivity index, ratio of IC50 for inhibition of recombinant human full length C-terminal FLAG/His-tagged HDAC1 expressed in Sf9 insect cells to IC50 for inhibition of recombinant human full length N-terminal GST-tagged HDAC6 expressed in Sf9 cells. The essentials: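 Human recombinant HDAC1 or HDAC6 in Tris-HCl pH 8.0 buffer (NaCl, KCl, MgCl2, 1 mg/mL BSA). Incubated with inhibitor dilutions in DMSO and fluorogenic ZMAL substrate (126 μM) at 37 °C for 90 min. Stopped with trichostatin A/trypsin, 30 min at 37 °C. Fluorescence read at ex 390/em 460 nm. IC50 from at least three determinations; ratio HDAC1/HDAC6 IC50.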

Data set [3] is filed under the species Homo sapiens. As to the kind of experiment: Selectivity index, ratio of IC50 for inhibition of recombinant human full length C-terminal FLAG/His-tagged HDAC1 expressed in Sf9 insect cells to IC50 for inhibition recombinant human HDAC8. A digest of the protocol:
as §1

Data set [4] concerns the target T1, Histone deacetylase 8 (Homo sapiens) (UniProt Q9BY41).
T1 sequence (whole entry): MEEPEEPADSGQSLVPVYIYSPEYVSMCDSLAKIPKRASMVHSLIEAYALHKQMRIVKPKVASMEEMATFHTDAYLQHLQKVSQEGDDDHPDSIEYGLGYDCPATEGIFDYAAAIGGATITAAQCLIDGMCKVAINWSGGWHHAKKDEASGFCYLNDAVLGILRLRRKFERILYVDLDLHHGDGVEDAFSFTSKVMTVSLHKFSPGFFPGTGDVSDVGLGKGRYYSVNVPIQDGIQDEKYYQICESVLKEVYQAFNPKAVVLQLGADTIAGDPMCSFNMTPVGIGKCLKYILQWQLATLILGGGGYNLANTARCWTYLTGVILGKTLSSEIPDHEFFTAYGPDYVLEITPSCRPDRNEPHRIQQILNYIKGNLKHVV
The data set is described as follows: Inhibition of HDAC8 in human U-937 cells assessed as increase in acetylation level of SMC3 at 10 uM measured after 48 hrs by Western blot analysis. It counts as cell-based. The essentials:
(§2)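 HCT116 or U937 cells were treated at 10 µM for 24–48 h and lysed in NP40 buffer with protease/phosphatase inhibitors. 50 µg protein was resolved by SDS-PAGE and probed with anti-acetyl-SMC3 (Lys105/106, 1:1000), normalized to GAPDH (1:3000). PCI served as positive control, and band intensities were semi-quantified by densitometry.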
(A western blot detects proteins with antibodies after separation by electrophoresis.)

In data set [5] the target is T1, Histone deacetylase 8 (Homo sapiens). The data set is described as follows: Inhibition of HDAC8 in human HCT-116 cells assessed as increase in acetylation level of SMC3 at 10 uM measured after 24 hrs by Western blot analysis. The class given is cell-based. The essentials: as §2
The next data set concerns U-937. As to the kind of experiment: Antiproliferation activity against human U-937 cells assessed as reduction in cell viability at 5 to 50 uM measured after 48 hrs by CCK-8 assay. It counts as functional, cell-based. The note with it: dose 5-50 µM. The essentials:
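U937 cells were exposed in triplicate to 1, 5, 10 and 50 µM for 24 and 48 h. CCK-8 (WST-8) reagent was then added, with 3 h further incubation at 37 °C, and absorbance was read at 450 nm to give viability.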

The nature of data set [6]: Solubility of compound in PBS at pH 7.4 measured after 24 hrs by HPLC/UV/DAD analysis. It counts as physicochemical. A digest of the protocol: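 10 mM DMSO stock diluted to 250 μM (2.5% DMSO) in 50 mM aqueous PBS pH 7.4. Standard prepared in MeCN/water 60:40. Sealed and shaken 24 h at 25 °C, PTFE-filtered and diluted 1:2 in buffer. Quantified by HPLC/UV/DAD at 254 nm against the 250 μM standard. Triplicate, averaged.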

Data set [7] is described as follows: Chemical stability of compound in PBS at pH 7.4 incubated for 24 hrs under UV 254 nm stress condition by HPLC/UV/DAD analysis. The settings on record: read-out: Stability. The class given is physicochemical.
A short description of data set [8]: Metabolic stability in human liver microsome assessed as apparent decay constant at 5 uM in presence of NADPH incubated up to 60 mins by HPLC analysis. It counts as ADME. The settings on record: microsomes, 1 h. A digest of the protocol:
(§3)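 Compound in MeCN was incubated at 5 µM and 37 °C in 100 mM phosphate buffer pH 7.4 with 0.5 mg/mL human or mouse liver microsomal protein. Reactions were started with an NADPH-regenerating system (2 mM NADPH, glucose-6-phosphate, G6PDH, MgCl2) and stopped with MeCN over 0–60 min. Remaining compound was measured by HPLC-UV at 254 nm, in triplicate, with first-order decay fitting.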
A general note: Liver microsomes are a subcellular fraction often used to study metabolism.

Data set [9] in a line: Metabolic stability in human liver microsome assessed as intrinsic clearance at 5 uM measured per mg protein in presence of NADPH incubated up to 60 mins by HPLC analysis. It counts as ADME. The settings on record: microsomes, 1 h. A digest of the protocol: as §3
Data set [10] is described as follows: Metabolic stability in mouse liver microsome assessed as apparent decay constant at 5 uM in presence of NADPH incubated up to 60 mins by HPLC analysis. The settings on record: liver microsomes. The class given is ADME. A digest of the protocol: as §3
Data set [11] is described as follows: Metabolic stability in mouse liver microsome assessed as intrinsic clearance at 5 uM measured per mg protein in presence of NADPH incubated up to 60 mins by HPLC analysis. The class given is ADME. The note with it: microsomes, 1 h. The essentials:
(§4)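 Compound (in MeCN) at 5 μM incubated at 37 °C in 100 mM phosphate buffer pH 7.4 with 0.5 mg/mL liver microsomal protein (rat, mouse or human). CYP reactions started with NADPH-generating system (2 mM NADPH, glucose-6-phosphate, G6P dehydrogenase, MgCl2). Stopped with MeCN at intervals over 0–60 min. Remaining parent quantified by HPLC-UV at 254 nm. Ln % recovery vs time fitted to first-order decay. Triplicate incubations.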

A short description of data set [12]: Metabolic stability in rat liver microsome assessed as half life at 5 uM in presence of NADPH incubated up to 60 mins by HPLC analysis. The note with it: liver microsomes. It counts as ADME. A digest of the protocol:
as §4

Data set [13] is described as follows: Metabolic stability in rat liver microsome assessed as intrinsic clearance at 5 uM measured per mg protein in presence of NADPH incubated up to 60 mins by HPLC analysis. The class given is ADME. The note with it: microsomes, 1 h. A digest of the protocol: as §4
A further data set has as its system Danio rerio. As to the kind of experiment: In vivo inhibition of HDAC8 in zebrafish AB embryos assessed as increase in acetylation level of alpha-tubulin at 20 to 75 uM measured after 24 hrs by Western blot analysis. The class given is functional, organism-based. The settings on record: dose 20-75 µM.
Data set [14] can be described thus: Toxicity in zebrafish AB embryos at 25 to 75 uM measured after 24 hrs. The settings on record: Danio rerio, in vivo.
A short description of data set [15]: Toxicity in zebrafish AB embryos assessed as tolerance at 25 to 75 uM measured after 24 hrs. The note with it: Danio rerio, in vivo.

Molecules are shown by their SMILES. Values after ≈ are worked out from the molar mass of the structure shown. Active and inactive are the calls of the source. No cut-off for these calls is given here.

Turning to `O=C(NO)c1ccc(CNC(=O)N2CCC(N3C(=O)[C@H](c4ccccc4)[C@H]3c3ccccc3)CC2)cc1` (racemic), the Ratio IC50 in the data set listed under Homo sapiens [1] was 2; in the data set filed under Homo sapiens [2], 200; in the data set filed under Homo sapiens [3], 100. Further, the inhibition entry in [4] and in [5] was “Active” throughout. Further, the result in the data set with U-937 and in the data set with Danio rerio was Active. Besides, the solubility at 24 h in data set [6] was 70 µM (≈ 34.9 µg/mL). Further, in data set [7], the remaining at 24 h came to 100%. For the same molecule, the K in [8] was 0.0129 min⁻¹. Besides, the CLH in data set [9] was found to be 32.28 µL/min; in data set [11], 35.38 µL/min; in data set [13], 8.43 µL/min. Moreover, the k el at 1 h, 5 µM in [10] was 0.000182 s⁻¹. In addition, the half-life at 5 µM in data set [12] was 1.43 h. For the same molecule, the Activity result in data set [14] and in data set [15] was “Non-Toxic” in each case.
`O=C(NO)c1ccc(CC(=O)N2CCC(N3CC(c4ccccc4)(c4ccccc4)C3=O)CC2)cc1`: the values for the Ratio IC50 in the data set filed under Homo sapiens [1], in the data set listed under Homo sapiens [2] and in the data set listed under Homo sapiens [3] were 1, 106 and 86, respectively. Also, the inhibition result in data set [4] and in [5] was “Active” in each case. In the data set on U-937, the outcome was Active.
For `O=C(NO)c1ccc(CNC(=O)N2CCC(N3CC(c4ccccc4)(c4ccccc4)C3=O)CC2)cc1`, the Ratio IC50 was determined as 29 in the data set listed under Homo sapiens [1], 1260 in the data set filed under Homo sapiens [2] and 43 in the data set filed under Homo sapiens [3]. Besides, the inhibition entry in data set [4] and in data set [5] was “Active” throughout. The result with U-937 and with Danio rerio was Active. The same molecule showed a solubility at 24 h in data set [6] of 10 µM (≈ 4.99 µg/mL). Moreover, the remaining at 24 h in data set [7] came to 100%. For the same molecule, in data set [8], the K came to 0.0362 min⁻¹. Besides, the CLH in data set [9] was 90.5 µL/min; in data set [11], 33.63 µL/min; in data set [13], 7.39 µL/min. In addition, the k el at 1 h, 5 µM in data set [10] was 0.000173 s⁻¹. For the same molecule, in data set [12], the half-life at 5 µM was determined as 1.63 h. Moreover, the Activity result in data set [14] and in [15] was “Non-Toxic” in each case.

The solubility is the concentration that dissolves in the medium under given conditions. A low value points to little dissolved substance. By half-life is commonly meant the time in which the quantity being followed falls by half.
